Active and inactive are the calls of the source. No cut-off for these calls is given here.
Experiments:
Rattus norvegicus = species: Rattus norvegicus; experiment: Inhibition of IRE1alpha activation in rat INS-1 cells assessed as suppression of tunicamycin-induced increase in XBP1 mRNA levels up to 10 uM after 8 hrs by agarose gel electrophoresis method; format: cell-based
In short: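 INS-1 cells were exposed to tunicamycin 0.1 μg/mL with compound or DMSO for 8 h. Total XBP1 mRNA was amplified by RT-PCR, and the spliced and unspliced forms were separated electrophoretically.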

[1] = target: T1, Eukaryotic translation initiation factor 2-alpha kinase 3 (Rattus norvegicus) (UniProt Q9Z1Z1); experiment: Inhibition of PERK activation in rat INS-1 cells assessed as suppression of tunicamycin-induced increase in ATF4 mRNA levels up to 10 uM after 8 hrs by qRT-PCR analysis; format: cell-based
T1 sequence (whole entry): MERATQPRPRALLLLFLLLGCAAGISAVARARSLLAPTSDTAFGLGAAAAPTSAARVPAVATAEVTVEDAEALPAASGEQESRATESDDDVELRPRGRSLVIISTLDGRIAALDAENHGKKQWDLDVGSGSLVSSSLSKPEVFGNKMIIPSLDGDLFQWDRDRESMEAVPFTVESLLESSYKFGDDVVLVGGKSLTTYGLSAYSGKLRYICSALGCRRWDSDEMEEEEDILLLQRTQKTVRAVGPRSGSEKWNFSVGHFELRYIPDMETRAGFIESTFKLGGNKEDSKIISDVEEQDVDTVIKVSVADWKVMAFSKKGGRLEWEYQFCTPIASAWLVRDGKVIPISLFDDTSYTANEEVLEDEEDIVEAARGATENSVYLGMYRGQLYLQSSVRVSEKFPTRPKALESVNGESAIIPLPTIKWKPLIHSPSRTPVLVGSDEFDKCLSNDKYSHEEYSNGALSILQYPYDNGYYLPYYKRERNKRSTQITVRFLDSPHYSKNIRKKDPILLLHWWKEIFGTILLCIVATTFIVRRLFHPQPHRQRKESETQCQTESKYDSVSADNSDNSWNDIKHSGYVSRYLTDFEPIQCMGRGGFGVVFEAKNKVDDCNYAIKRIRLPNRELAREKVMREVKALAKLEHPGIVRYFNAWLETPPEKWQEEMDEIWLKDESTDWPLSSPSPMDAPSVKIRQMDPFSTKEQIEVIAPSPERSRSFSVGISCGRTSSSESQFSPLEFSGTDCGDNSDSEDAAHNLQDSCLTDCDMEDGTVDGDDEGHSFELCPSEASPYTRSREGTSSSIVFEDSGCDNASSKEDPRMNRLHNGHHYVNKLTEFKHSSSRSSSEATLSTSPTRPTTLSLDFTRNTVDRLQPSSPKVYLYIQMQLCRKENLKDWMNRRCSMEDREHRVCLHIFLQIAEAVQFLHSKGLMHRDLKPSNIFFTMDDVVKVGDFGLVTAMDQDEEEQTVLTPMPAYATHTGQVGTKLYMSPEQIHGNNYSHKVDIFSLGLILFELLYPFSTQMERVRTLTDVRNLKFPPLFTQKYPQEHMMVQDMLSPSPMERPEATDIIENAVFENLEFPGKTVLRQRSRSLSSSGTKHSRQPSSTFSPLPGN
In short: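 INS-1 cells, 4×10^5 per well, were exposed to tunicamycin 0.1 μg/mL with compound or DMSO for 8 h. qRT-PCR for ATF4, CHOP, Bip, GRP94, or spliced XBP1 using splicing-specific primers. Values were normalized to cyclophilin A by ΔΔCt and given as fold over untreated control. Triplicate wells, 3 independent experiments.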

INS1 = experiment: Cytoprotective activity against tunicamycin ER stress-induced apoptosis in rat INS-1 cells assessed as viable cells at 0.1 uM after 48 hrs by phase contrast microscopic analysis; format: functional, cell-based
In short: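 INS-1 cells were exposed to tunicamycin 0.1 μg/mL with compound (0.1 μM) or DMSO for 48 h. Live-cell phase-contrast images were taken at 10×; 3 independent experiments.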

- inhibition [1]: Active
Structure (SMILES): O=C(NCc1ccc(C(F)(F)F)cc1)c1cccc(CN2CCCCC2)c1
- inhibition (Rattus norvegicus): Active
- Activity (INS1): Active

Source: ChEMBL document CHEMBL4038317, “Discovery of a Benzamide Derivative That Protects Pancreatic β-Cells against Endoplasmic Reticulum Stress” (J Med Chem, 2017)
